# Laboratory results from ChEMBL document CHEMBL3352487, “Synthesis, antibacterial activity, and biological evaluation of formyl hydroxyamino derivatives as novel potent peptide deformylase inhibitors against drug-resistant bacteria” (Eur J Med Chem, 2014).
# How the values were obtained:
# Staphylococcus aureus [1] = experiment: Antimicrobial activity against Staphylococcus aureus MRSA08-12 in peritonitis mouse model assessed as mortality of host at 5 mg/kg, iv as single dose relative to control; assay type: functional
# Method in brief: (§1)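 Outbred KM mice (20–25 g) infected i.p. with a 90–100% lethal dose (5 × 10^7 CFU/mL) in 0.5 mL brain heart infusion broth with 5% mucin. Single i.v. dose of 1.25–20 mg/kg in 20% DMSO, 0.1 mL. Ten mice per dose; daily monitoring for 14 days; ED50 from cumulative mortality by Bliss's method.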
# Staphylococcus aureus [2] = experiment: Antimicrobial activity against Staphylococcus aureus MRSA08-12 in peritonitis mouse model assessed as mortality of host at 1.25 mg/kg, iv as single dose relative to control; assay type: functional; method in brief: as §1
# [3] = Drug recovery in CD1 mouse plasma at 2 uM by equilibrium dialysis; assay type: ADME, cell-free; settings: read-out: Drug recovery
# Method in brief: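 Pooled CD-1 mouse plasma spiked to 2 µM final, equilibrium dialysis in triplicate against 100 mM PBS pH 7.4, 4 h at 37 °C with rotation; matrix-matched samples acetonitrile-precipitated, LC-MS/MS with internal standards. Unbound = free/total ×100; recovery = (free+total)/pre-dialysis ×100.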
# hERG (KCNH2) = hERG (KCNH2) (Homo sapiens, UniProt Q12809); experiment: Inhibition of human ERG at 1 uM
# Chain of hERG (KCNH2) (Q12809 whole entry): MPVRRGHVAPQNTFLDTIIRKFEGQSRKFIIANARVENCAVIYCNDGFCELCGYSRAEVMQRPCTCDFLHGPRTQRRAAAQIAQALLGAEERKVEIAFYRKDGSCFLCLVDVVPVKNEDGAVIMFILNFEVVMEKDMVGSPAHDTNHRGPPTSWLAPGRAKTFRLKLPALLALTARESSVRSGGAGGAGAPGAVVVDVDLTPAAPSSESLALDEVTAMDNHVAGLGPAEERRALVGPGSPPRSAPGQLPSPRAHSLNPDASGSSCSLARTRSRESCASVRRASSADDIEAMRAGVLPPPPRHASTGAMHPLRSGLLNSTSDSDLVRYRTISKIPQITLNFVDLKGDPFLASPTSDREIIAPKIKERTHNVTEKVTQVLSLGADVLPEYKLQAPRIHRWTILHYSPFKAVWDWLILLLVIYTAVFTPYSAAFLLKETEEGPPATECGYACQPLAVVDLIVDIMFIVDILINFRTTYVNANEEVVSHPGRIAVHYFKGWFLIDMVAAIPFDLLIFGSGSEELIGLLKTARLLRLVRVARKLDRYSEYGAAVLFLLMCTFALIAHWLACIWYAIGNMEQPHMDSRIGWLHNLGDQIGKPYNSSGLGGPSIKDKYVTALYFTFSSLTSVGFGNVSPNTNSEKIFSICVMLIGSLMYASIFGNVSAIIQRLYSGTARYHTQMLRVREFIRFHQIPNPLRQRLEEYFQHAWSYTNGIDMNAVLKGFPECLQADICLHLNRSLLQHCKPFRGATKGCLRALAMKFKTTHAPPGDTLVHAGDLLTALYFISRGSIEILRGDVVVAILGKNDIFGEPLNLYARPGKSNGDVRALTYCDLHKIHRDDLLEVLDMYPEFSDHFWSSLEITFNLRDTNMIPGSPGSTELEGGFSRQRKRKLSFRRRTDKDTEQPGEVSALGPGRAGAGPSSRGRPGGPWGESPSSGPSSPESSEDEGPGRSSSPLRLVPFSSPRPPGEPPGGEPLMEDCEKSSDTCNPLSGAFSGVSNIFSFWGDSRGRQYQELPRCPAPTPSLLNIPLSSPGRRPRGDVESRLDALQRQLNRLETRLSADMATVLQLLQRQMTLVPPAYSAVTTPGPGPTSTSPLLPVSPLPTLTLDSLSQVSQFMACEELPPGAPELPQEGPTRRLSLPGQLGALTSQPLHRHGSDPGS
# Mus musculus [4] = experiment: Acute toxicity in KM mouse assessed as abnormal behaviour at 100 mg/kg, iv measured for 14 days; assay type: organism-based; parameters: dose 100 mg/kg, route intravenous; settings: in vivo, 336 h
# Method in brief: (§2)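 Outbred KM mice (SPF, 20–25 g; nine male, ten female) given a single tail-vein injection of 100 or 250 mg/kg in PBS pH 6.5 with 20% DMSO over about 60 s. Behaviour, weight, coat colour, anal temperature, food and water intake, and urine and stool weight followed for 14 days. On day 14, gross necropsy of skin, lungs, heart, liver, kidneys and spleen.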
# Mus musculus [5] = experiment: Acute toxicity in KM mouse assessed as skin abnormality at 250 mg/kg, iv measured for 14 days by necropsy; assay type: organism-based; parameters: dose 250 mg/kg, route intravenous; settings: in vivo, 336 h; method in brief: as §2
# Mus musculus [6] = experiment: Acute toxicity in KM mouse assessed as heart abnormality at 250 mg/kg, iv measured for 14 days by necropsy; assay type: organism-based; parameters: dose 250 mg/kg, route intravenous; settings: in vivo, 336 h; method in brief: as §2
# Mus musculus [7] = experiment: Acute toxicity in KM mouse assessed as liver abnormality at 250 mg/kg, iv measured for 14 days by necropsy; assay type: organism-based; parameters: dose 250 mg/kg, route intravenous; settings: in vivo, 336 h; method in brief: as §2
# Mus musculus [8] = experiment: Acute toxicity in KM mouse assessed as kidney abnormality at 250 mg/kg, iv measured for 14 days by necropsy; assay type: organism-based; parameters: dose 250 mg/kg, route intravenous; settings: in vivo, 336 h; method in brief: as §2
# Mus musculus [9] = experiment: Acute toxicity in KM mouse assessed as spleen abnormality at 250 mg/kg, iv measured for 14 days by necropsy; assay type: organism-based; parameters: dose 250 mg/kg, route intravenous; settings: in vivo, 336 h; method in brief: as §2
# Staphylococcus aureus [10] = experiment: Antimicrobial activity against Staphylococcus aureus after 24 hrs by broth microdilution method; assay type: functional
# Method in brief: (§3)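 Broth microdilution following NCCLS M7-A4; ATCC strains and clinical isolates from a provincial hospital.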
# Staphylococcus aureus [11] = experiment: Antimicrobial activity against methicillin-susceptible Staphylococcus aureus after 24 hrs by broth microdilution method; assay type: functional; method in brief: as §3
# Escherichia coli [12] = experiment: Antimicrobial activity against Escherichia coli isolate 2 after 24 hrs by broth microdilution method; assay type: functional; settings: isolate 2, 24 h; method in brief: as §3
# Staphylococcus aureus [13] = experiment: Antimicrobial activity against Staphylococcus aureus WCUH29 after 24 hrs by broth microdilution method; assay type: functional; settings: WCUH29, 24 h; method in brief: as §3
# Enterococcus faecalis = experiment: Antimicrobial activity against Enterococcus faecalis Isolate 1 after 24 hrs by broth microdilution method; assay type: functional; settings: Isolate 1, 24 h; method in brief: as §3
# Haemophilus influenzae [14] = experiment: Antimicrobial activity against Haemophilus influenzae Q1 after 24 hrs by broth microdilution method; assay type: functional; settings: Q1, 24 h; method in brief: as §3
# Haemophilus influenzae [15] = experiment: Antimicrobial activity against AcrA-deficient Haemophilus influenzae H128 after 24 hrs by broth microdilution method; assay type: functional; settings: H128, 24 h; method in brief: as §3
# Streptococcus pneumoniae [16] = experiment: Antimicrobial activity against Streptococcus pneumoniae N1387 after 24 hrs by broth microdilution method; assay type: functional; settings: N1387, 24 h; method in brief: as §3
# Streptococcus pneumoniae [17] = experiment: Antimicrobial activity against Streptococcus pneumoniae ERY2 after 24 hrs by broth microdilution method; assay type: functional; settings: ERY2, 24 h; method in brief: as §3
# Escherichia coli [18] = experiment: Antimicrobial activity against Escherichia coli isolate 3 after 24 hrs by broth microdilution method; assay type: functional; settings: isolate 3, 24 h; method in brief: as §3
# Streptococcus pyogenes [19] = experiment: Antimicrobial activity against Streptococcus pyogenes 1307006P after 24 hrs by broth microdilution method; assay type: functional; method in brief: as §3
# Streptococcus pyogenes [20] = experiment: Antimicrobial activity against Streptococcus pyogenes 1308007P after 24 hrs by broth microdilution method; assay type: functional; method in brief: as §3
# Staphylococcus aureus [21] = experiment: Antimicrobial activity against Staphylococcus aureus ATCC 29213 after 24 hrs by broth microdilution method; assay type: functional; settings: ATCC 29213, 24 h; method in brief: as §3
# Staphylococcus aureus [22] = experiment: Antimicrobial activity against Staphylococcus aureus isolate A53 after 24 hrs by broth microdilution method; assay type: functional; settings: isolate A53, 24 h
# Method in brief: (§4)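 Broth microdilution following NCCLS M7-A4, using ATCC strains and clinical isolates from a provincial hospital.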
# Staphylococcus aureus [23] = experiment: Antimicrobial activity against Staphylococcus aureus isolate CL 939 after 24 hrs by broth microdilution method; assay type: functional; settings: isolate CL 939, 24 h; method in brief: as §4
# Staphylococcus aureus [24] = experiment: Antimicrobial activity against Staphylococcus aureus isolate F89 after 24 hrs by broth microdilution method; assay type: functional; settings: isolate F89, 24 h; method in brief: as §3
# Staphylococcus aureus [25] = experiment: Antimicrobial activity against Staphylococcus aureus isolate MILES HALL after 24 hrs by broth microdilution method; assay type: functional; method in brief: as §4
# Staphylococcus aureus [26] = experiment: Antimicrobial activity against Staphylococcus aureus isolate RN4220 pmz1 after 24 hrs by broth microdilution method; assay type: functional; settings: isolate RN4220 pmz1, 24 h; method in brief: as §4
# Staphylococcus aureus [27] = experiment: Antimicrobial activity against Staphylococcus aureus isolate RUSSELL after 24 hrs by broth microdilution method; assay type: functional; method in brief: as §4
# Staphylococcus aureus [28] = experiment: Antimicrobial activity against Staphylococcus aureus isolate Smith ATCC 13709 after 24 hrs by broth microdilution method; assay type: functional; settings: isolate Smith ATCC 13709, 24 h; method in brief: as §4
# Staphylococcus aureus [29] = experiment: Antimicrobial activity against Staphylococcus aureus isolate OGA833 after 24 hrs by broth microdilution method; assay type: functional; settings: isolate OGA833, 24 h; method in brief: as §3
# Staphylococcus aureus [30] = experiment: Antimicrobial activity against Staphylococcus aureus isolate RN1024 after 24 hrs by broth microdilution method; assay type: functional; settings: isolate RN1024, 24 h; method in brief: as §4
# Staphylococcus aureus [31] = experiment: Antimicrobial activity against Staphylococcus aureus isolate 306 after 24 hrs by broth microdilution method; assay type: functional; settings: isolate 306, 24 h; method in brief: as §3
# Staphylococcus aureus [32] = experiment: Antimicrobial activity against Staphylococcus aureus isolate 68/8684 after 24 hrs by broth microdilution method; assay type: functional; settings: isolate 68/8684, 24 h; method in brief: as §3
# Staphylococcus aureus [33] = experiment: Antimicrobial activity against Staphylococcus aureus isolate 934387 after 24 hrs by broth microdilution method; assay type: functional; settings: isolate 934387, 24 h; method in brief: as §4
# Staphylococcus aureus [34] = experiment: Antimicrobial activity against Staphylococcus aureus isolate NEQAS 4158 after 24 hrs by broth microdilution method; assay type: functional; settings: isolate NEQAS 4158, 24 h; method in brief: as §3
# [35] = Mean residence time (0 to t) in Sprague-Dawley rat at 5 mg/kg, iv; assay type: ADME, organism-based; parameters: dose 5 mg/kg, route intravenous; settings: in vivo
# [36] = Volume of distribution at steady state in Sprague-Dawley rat at 5 mg/kg, iv; assay type: ADME, organism-based; parameters: dose 5 mg/kg, route intravenous; settings: in vivo, read-out: Vdss
# [37] = Half life in Sprague-Dawley rat at 25 mg/kg, po; assay type: ADME, organism-based; parameters: dose 25 mg/kg, route oral; settings: in vivo
# [38] = Mean residence time (0 to t) in Sprague-Dawley rat at 25 mg/kg, po; assay type: ADME, organism-based; parameters: dose 25 mg/kg, route oral; settings: in vivo
# [39] = Solubility of the compound in artificial intestinal juice measured every 2 hrs for 12 hrs by HPLC analysis; assay type: physicochemical; settings: simulated gi fluid
# Staphylococcus aureus [40] = experiment: Antimicrobial activity against Staphylococcus aureus MRSA08-12 in peritonitis mouse model administered intravenously as single dose; assay type: functional; settings: MRSA08-12, iv
compound,measurement,setting,value
CCCC[C@H](CN(O)C=O)C(=O)N1CC=C[C@H]1C(=O)Nc1ccc(F)c[n+]1[O-],mortality at 5 mg/kg,Staphylococcus aureus [1],60%
same,mortality at 1.25 mg/kg,Staphylococcus aureus [2],100%
same,recovery at 2 µM,[3],91.2%
same,inhibition at 1 µM,hERG (KCNH2),4.55%
same,Activity,Mus musculus [4],Non-toxic
same,Activity,Mus musculus [5],Non-toxic
same,Activity,Mus musculus [6],Non-toxic
same,Activity,Mus musculus [7],Non-toxic
same,Activity,Mus musculus [8],Non-toxic
same,Activity,Mus musculus [9],Non-toxic
same,MIC,Staphylococcus aureus [10],0.5 µg/mL
same,MIC,Staphylococcus aureus [11],1 µg/mL
same,MIC,Escherichia coli [12],64 µg/mL
same,MIC,Staphylococcus aureus [13],0.125 µg/mL
same,MIC,Enterococcus faecalis,4 µg/mL
same,MIC,Haemophilus influenzae [14],1 µg/mL
same,MIC,Haemophilus influenzae [15],≤ 0.06 µg/mL
same,MIC,Streptococcus pneumoniae [16],0.5 µg/mL
same,MIC,Streptococcus pneumoniae [17],1 µg/mL
same,MIC,Escherichia coli [18],64 µg/mL
same,MIC,Streptococcus pyogenes [19],2 µg/mL
same,MIC,Streptococcus pyogenes [20],2 µg/mL
same,MIC,Staphylococcus aureus [21],1 µg/mL
same,MIC,Staphylococcus aureus [22],0.5 µg/mL
same,MIC,Staphylococcus aureus [23],0.125 µg/mL
same,MIC,Staphylococcus aureus [24],1 µg/mL
same,MIC,Staphylococcus aureus [25],0.5 µg/mL
same,MIC,Staphylococcus aureus [26],0.5 µg/mL
same,MIC,Staphylococcus aureus [27],0.5 µg/mL
same,MIC,Staphylococcus aureus [28],0.25 µg/mL
same,MIC,Staphylococcus aureus [29],0.5 µg/mL
same,MIC,Staphylococcus aureus [30],0.5 µg/mL
same,MIC,Staphylococcus aureus [31],2 µg/mL
same,MIC,Staphylococcus aureus [32],> 16 µg/mL
same,MIC,Staphylococcus aureus [33],0.5 µg/mL
same,MIC,Staphylococcus aureus [34],1 µg/mL
same,MRT last,[35],0.564 h
same,Vd,[36],1.72 L/kg
same,half-life,[37],1.82 h
same,MRT last,[38],2.34 h
same,solubility,[39],soluble
same,ED50,Staphylococcus aureus [40],6.25 mg/kg
